The subject of one assay is CEM-SS. In words: In vitro 50% cellular protection of CEM-SS cells from HIV-1 induced cytopathicity. It counts as functional, cell-based. As to conditions: Homo sapiens.
Assay [1] deals with Human immunodeficiency virus type 1 reverse transcriptase (Human immunodeficiency virus 1) (UniProt Q72547). Kind of assay: Inhibition of HIV-1 (wild type) reverse transcriptase at 10 uMol. As to conditions: 10 uM. An outline of the steps: (§1)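 Purified heterodimer RT (0.015 mg/mL) incubated with or without inhibitor (10 μM) in 25 mM Tris pH 8.0, 75 mM KCl, 8 mM MgCl₂, 2 mM DTT, 0.1 mg/mL BSA, CHAPS, 0.1 units poly(rC)-oligo(dG), 0.01 mM dGTP plus [α-³⁵S]-dGTP; 30 min, 37 °C. Nucleotide incorporation expressed relative to no-inhibitor control.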

Assay [2] shares this target. Kind of assay: Compound is evaluated for the percent inhibition of HIV-1 WT Reverse transcriptase at 10 uM drug concentration. The gist of the method: as §1
The target of assay [3] is Human immunodeficiency virus type 1 reverse transcriptase (Human immunodeficiency virus 1, UniProt Q72547). In words: The quantity of compound required to reduce WT Reverse transcriptase activity by 50%. The gist of the method: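 RNA-dependent DNA polymerase activity of purified heterodimer RT (0.015 mg/mL) at various inhibitor concentrations; 25 mM Tris pH 8.0, 75 mM KCl, 8 mM MgCl₂, 2 mM DTT, 0.1 mg/mL BSA, CHAPS, poly(rC)-oligo(dG) template-primer, 0.01 mM dGTP with [α-³⁵S]-dGTP tracer; 30 min at 37 °C; radiolabel incorporation read.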

Assay [4] deals with Human immunodeficiency virus type 1 reverse transcriptase (Human immunodeficiency virus 1) (UniProt Q72547). In words: Compound is evaluated for the percentage of inhibition of HIV-1 WT Reverse transcriptase at 10 uM drug concentration. An outline of the steps:
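Purified heterodimer HIV-1 WT RT (0.015 mg/mL), RNA-dependent DNA polymerase assay; poly(rC)-oligo(dG) template-primer (0.1 units), 0.01 mM dGTP plus [α-³⁵S]-dGTP, in 25 mM Tris pH 8.0, 75 mM KCl, 8 mM MgCl₂, 2 mM DTT, 0.1 mg/mL BSA, CHAPS; 30 min, 37 °C. Nucleotide incorporation relative to no-inhibitor control gives % inhibition.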

`Cc1cccc2c1nc(-c1cccnc1)n2Cc1c(F)cccc1F` yielded an EC50 in the assay on CEM-SS of 31600 nM. The compound further displayed an inhibition in assay [1] of 35%. In the assay on CEM-SS, `Cc1cccc2c1nc(-c1ccncc1)n2Cc1c(F)cccc1F` came in with an EC50 of 3500 nM. Further, the inhibition in assay [1] is 70%. In assay [1], `Cc1cccc2c1nc(-c1c(F)cccc1F)n2Cc1cccnc1` yielded an inhibition of 43%. In turn, `Fc1cccc(F)c1Cn1c(-c2ccccc2)nc2ccccc21` showed an EC50 with CEM-SS of 6060 nM. This compound also had an inhibition in assay [2] of 77%. For the same compound, the IC50 in assay [3] worked out at 16000 nM. In turn, `Cc1cccc2c1nc(-c1c(F)cccc1F)n2Cc1c(Cl)cccc1Cl` showed an EC50 in the assay with CEM-SS of 3160 nM. The compound further came in with an inhibition in assay [1] of 58%. In turn, `Fc1cccc(F)c1C1SCc2nc3ccccc3n21` (centres undefined) [THIAZOLOBENZIMIDAZOLE] gave an EC50 with CEM-SS of 520 nM. In assay [4], this compound registered an inhibition of 84%. The 50% inhibitory concentration (IC50) in assay [3] is 500 nM. On to `Cc1cccc2c1nc(-c1ccc(C#N)cc1)n2Cc1c(F)cccc1F`, for which the inhibition in assay [1] stood at 26%. For `Cc1cccc2c1nc(-c1c(F)cccc1F)n2Cc1c(F)c(F)c(F)c(F)c1F`, the inhibition in assay [1] was determined as 36%. In the assay on CEM-SS, `Fc1cccc(F)c1Cn1c(-c2c(F)cccc2F)nc2ccccc21` displayed an EC50 of 1700 nM. Moreover, the inhibition in assay [1] amounted to 93%. The compound also showed an IC50 in assay [3] of 110 nM. On to `Cc1ccccc1-c1nc2ccccc2n1Cc1c(F)cccc1F`, for which the inhibition in assay [1] stood at 71%.

As for `Cc1cccc2c1nc(-c1c(F)cccc1F)n2Cc1ccccc1`, it took 750 nM to reach a half-maximal effect in the assay with CEM-SS (EC50). This compound yielded an inhibition in assay [1] of 87%. Besides, in assay [3], 1600 nM corresponded to half-maximal inhibition (IC50).

In turn, `Cc1cccc2c1nc(-c1c(F)cccc1F)n2Cc1c(F)cccc1F` registered an EC50 with CEM-SS of 440 nM. Also, in assay [1], the inhibition turned out to be 92%. 200 nM corresponded to half-maximal inhibition in assay [3] (IC50). For `Cc1cccc2c1ncn2Cc1c(F)cccc1F`, the inhibition in assay [1] worked out at 40%.

As to `O=C(c1c(F)cccc1F)n1c(-c2c(F)cccc2F)nc2ccccc21`, the inhibition in assay [1] stood at 8%. `Cc1cccc2c1nc(CO)n2Cc1c(F)cccc1F`: in assay [1], the inhibition is 12%.

For the compound `Cc1cccc2c1nc(-c1cccc3ccccc13)n2Cc1c(F)cccc1F`, the inhibition in assay [1] turned out to be 2%.

Regarding `Cc1cccc2c1nc(-c1ccc3ccccc3c1)n2Cc1c(F)cccc1F`, the inhibition in assay [1] is 8%. The compound `Fc1cccc(F)c1COCc1nc2ccccc2n1Cc1c(F)cccc1F` registered an inhibition in assay [1] of 7%. In assay [1], `Cc1cccc2c1nc(C(C)C)n2Cc1c(F)cccc1F` yielded an inhibition of 53%. In assay [1], `O=S(=O)(c1ccccc1)n1c(-c2c(F)cccc2F)nc2ccccc21` came in with an inhibition of 52%. Same read-out and setting: then `Cc1cccc2c1nc(C=O)n2Cc1c(F)cccc1F`, with 59%. `Cc1cccc2c1nc(-c1c(F)cccc1F)n2S(=O)(=O)c1ccccc1`: the inhibition in assay [1] was 39%. On to `Fc1cccc(F)c1-c1nc2ccccc2n1Cc1ccccc1`, for which the EC50 in the assay with CEM-SS is > 32000 nM. For the same compound, in assay [1], the inhibition came to 71%. In assay [3], half-maximal inhibition (IC50) required 18600 nM. In turn, `Cc1nc2ccccc2n1Cc1c(F)cccc1F` registered an inhibition in assay [1] of 22%.

For orientation: EC50 means the concentration that produces a half-maximal response. Low readings indicate greater potency, high ones weaker potency. In general, inhibition refers to the relative decrease from the control value, in per cent. Read a low inhibition as a weak effect. The term IC50 denotes the point on the concentration scale where inhibition reaches its midpoint. Low values mean greater potency, high ones weaker potency.

The values are drawn from ChEMBL document CHEMBL1130403, “Synthesis and biological activity of novel nonnucleoside inhibitors of HIV-1 reverse transcriptase. 2-Aryl-substituted benzimidazoles” (J Med Chem, 1997).
